Experimental data taken from the EternaBench riboswitch data.

Tested on: MS2 coat protein
Assay: apparent Kd, MS2 coat protein; higher = weaker binding; RNA-MaP array; FMN 200 µM where present
How it was run: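 Binding was read on Illumina sequencing-chip clusters where stalled E. coli RNA polymerase had transcribed each design. A titration of SNAP-549-labelled MS2 coat protein began at 0.7 or 1.5 nM and doubled to 3 µM, once without ligand and once with constant ligand, in 100 mM Tris-HCl pH 7.5, 80 mM KCl, 4 mM MgCl2, BSA, DTT, yeast tRNA and Tween-20. The apparent Kd is the median of filtered per-cluster binding-curve fits, based on green signal normalised to red-channel RNA signal and control-cluster median Fmax.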

[1] = designed as: OFF switch for flavin mononucleotide, no ligand
[2] = ligand present: flavin mononucleotide, designed as: OFF switch for flavin mononucleotide
[3] = designed as: ON switch for flavin mononucleotide, no ligand
[4] = ligand present: flavin mononucleotide, designed as: ON switch for flavin mononucleotide

Row | Sequence | apparent Kd [1] | apparent Kd [2] | apparent Kd [3] | apparent Kd [4]
1 | UGAACUUCAGAGAAGGUCGAACGGCAACGAUUCGAAGGAUAUCUGGAAACAUGAGGAUCACCCAUGUAACCGGGUGGAUGUCCU | 43.3 nM | 182 nM |  | 
2 | GUGUACAGAGGAUAUACAUAAGCAUGGAAACAUGCAACCUCACAUGAGGAUCACCCAUGUAGAAGGCUGUACAC | 161 nM | 65.3 nM |  | 
3 | CAGGUGUUAGGAUAUCGGAGAUUGAGGCAGACGGGAAUAUUCGAGAAGGAACAUGAGGAUCACCCAUGUAGUAG | 24.5 nM | 28.9 nM |  | 
4 | UGGGCUUUAGGAUAUGCGUGUUGUAGUCGGCGAUGUGGUUCACAUGAGGAUCACCCAUGUAGAAGGAGGGUUUA | 139 nM | 120 nM |  | 
5 | CUGUGACGGUGCGCAAGUGUACGUAGAAGGGUCACAUGAGGAUCACCCAUGUGGGCCUGCGAGUGACAGGAUAUACGUGCGUGC | 6.39 nM | 12.4 nM |  | 
6 | GAAGUUAGAGGAUAUACAUGAGGAUCACCCAUGUGUGUUGUGAACAAUGUAUGUUUAUGUAGAAGGCUAACUUC | 79.4 nM | 241 nM |  | 
7 | CUGGUGUGAGGAUAUCAAAGACCUCGGGAAAGAACCGAGAAUGAGAAGGCACAUGAGGAUCACCCAUGUAACAA | 18.2 nM | 30.7 nM |  | 
8 | AAGUCGAGCGUGAGGAUAUCGUUCGAACGACAGAACGAGAAGGCACAUGAGGAUCACCCAUGUGAUUAAGUUCA | 15.8 nM | 18.6 nM |  | 
9 | AUCAGCUCGUCAGGAUAUACGUCACUGCGUCAGCAGUGUGGUAAGAUCACAUGAGGAUCACCCAUGUAGAAGGGACGAGCUGUU | 13.2 nM | 269 nM |  | 
10 | UGGUUAUAUGAAGGAUAUACUUAACAUGAGGAUCACCCAUGUGGUGUUGUGAGUGAGUGAGUUUAGUAGAAGGUCAAUUCUUUU | 176 nM | 197 nM |  | 
11 | AAUAUAAAGCAGAAGGCCUUAUUACAUGAGGAUCACCCAUGUAAUCGUGGGAGGAUAUGCAUGAUACAAGUACGUUUGGUAGGA |  |  | 8.76 nM | 5.22 nM
12 | GUAGCUAUUAUUAUACAUGAGGAUCACCCAUGUUACAUGUGUAAGGAUAUUGAUGUUUUUAUUAUCAAGAAGGUACUAUGCUAC |  |  | 12.3 nM | 8.75 nM
13 | AAAAGCUCAGGAUAUACGGUCUGUUGUUGAGAAAUAAAAAAACAUGAGGAUCACCCAUGUAGAAGGGAGCGAAA | 79.5 nM | 160 nM |  | 
14 | UAUAUUAACAAGAAGGCUAACAUGAGGAUCACCCAUGUUGUACAUGGAUAUAGAGGAUAUUGCUAAUAAUUAUUUAUCAUAAUU | 20.4 nM | 18.3 nM |  | 
15 | UAAUAUUUAUGAUAUUAUUACAGUAGAAGGCUAUACAUGUGGAUACAUGAGGAUCACCCAUGUAUAGAGGAUAUAUACAUAUAU | 964 nM | 351 nM |  | 
16 | GGAUAGGACAGAGGAUAUACGUGCUAGAGAUACUAGCUACAAAUCCUUACAUGAGGAUCACCCAUGUAGAAGGCUGUCCUAUCG | 19.3 nM | 38.3 nM |  | 
17 | UCCUGAUUGAGAGGUAGGAGUGGUAGAAGGCGACCGGUGCCAGAUGACAUGAGGAUCACCCAUGUCGAGGAUAUACCACUGAAU | 7.38 nM | 12.4 nM |  | 
18 | ACGCGAUGGGAGAAGGUACUUUAAAAUAUUUCCACAUGAGGAUCACCCAUGUAAGGAUAUCCCAUCGUUAAAUAUUAUACAGCA | 7.07 nM | 5.91 nM |  | 
19 | AACGCGUCAGGAUAUGCCAUAAAUUACCUAGUACGACCAUAGCAGAAGGGACAUGAGGAUCACCCAUGUAAAUA | 40.5 nM | 28.3 nM |  | 
20 | AGUUAAUAUCGAGGAUAUGUCUAGACACAUGAGGAUCACCCAUGUAUGUGUAUAGAAGGCGAUAUUAACAGCAUGUUACAUGCU |  |  | 42.9 nM | 16.4 nM
21 | UGUUACUAGUAAGGAUAUACUUGCAAUAAGCUUGUAGAAGGUACAGUCUUUUGUAUAACAUGUUUACAUGAGGAUCACCCAUGU |  |  | 10.6 nM | 9.66 nM
22 | AAAAAGCGAGGAUAUACAUGAGGAUCACCCAUGUAAAAAACAUGGGAUGAAACAUCAUGUAGAAGGCGCAAAAA | 22.6 nM | 26 nM |  | 
23 | UGUCCAUAGCAGAAGGCACAUCCACAAAAUAAAACAUGAGGAUCACCCAUGUGAGGAUAUGCUAUGGACUAAGAGCGAAAGCUC | 5.44 nM | 21.8 nM |  | 
24 | GCAGCAAUUUAAAACAUGAGGAUCACCCAUGUCGAGAGAUAUGAGGAUAUGCAUCGGAUGAAGAUGCAGAAGGCAUUGUGCUGC |  |  | 24.8 nM | 7.68 nM

Row | Sequence | apparent Kd [1] | apparent Kd [2] | apparent Kd [3] | apparent Kd [4]
25 | UCGUGCCGGGUCACGAUUGACCCACAUGAGGAUCACCCAUGUAGAAGGACCAGCGUCGGCCCUUGGUAGGAUAUACAUGAGCUC | 94.8 nM | 114 nM |  | 
26 | AGCAUCUGAGGAUAUACUGGGUAUGGAAGGCGAAGGGCCAGACAUGAGGAUCACCCAUGUAGAAGGCAGUUUGC | 79.3 nM | 32.9 nM |  | 
27 | ACAAAUGGAGGAUAUACAUGAGGAUCACCCAUGUAUAUCCUACAUGUGUGAUAAUCAUGUAGAAGGCCAUUUGA | 14 nM | 12.3 nM |  | 
28 | AGUUGGCGAGGAUAUACAUGAGGAUCACCCAUGUGAAAUCGAGAAAAAAUAGGGAAAAGUAGAAGGCGCAGACA | 10.3 nM | 12.1 nM |  | 
29 | CCUUAGUAAGGAUAUCAGCUUAUAGAGUUGGUAAUGAGAGCUGAGAAGGUACAUGAGGAUCACCCAUGUUAGUU | 21.1 nM | 35.1 nM |  | 
30 | UUACUAUUGCAGAAGGCUCAAUAAUAUAUAAAGGGAGGAUAUGCAACAUGAGGAUCACCCAUGUUUCACCCAUAUGAGGAUCAC | 9.51 nM | 13 nM |  | 
31 | GCGAUUUUGUAAGGAUAUACACGAGUUUUAAGUGUAGAAGGUACUUACAUGAGGAUCACCCAUGUAUAAAUGUAUAAUGGUCGC |  |  | 12.4 nM | 9.82 nM
32 | ACGGAGCUAGGAUAUACAUGAGGAUCACCCAUGUAUGAUGCGGCGCCCUUUUGCGCCUGUAGAAGGAGCACCGU | 15.9 nM | 16.5 nM |  | 
33 | CCGGAGACGGGUAGCCUGACAUGAGGAUCACCCAUGUGAUCCAAGGAUAUGGAUCCUAAUUGGAUCCAGAAGGUGGUUGGCUAC |  |  | 376 nM | 371 nM
34 | GUUUCGUGAGGAUAUGUGGCUUCGAUCGUGCGAUCGAGGCUACAGAAGGCACAUGAGGAUCACCCAUGUUCCUC | 45.2 nM | 612 nM |  | 
35 | CUGAGGAAAGGAUAUACAUCAAACUCCUCAUCCUCGAAAGAACAUGAGGAUCACCCAUGUAGAAGGUUCGCGGU | 37.2 nM | 29.8 nM |  | 
36 | CGUUUGGGAGGAUAUCCAAUAUAUGACAUGAGGAUCACCCAUGUUUCCACUCGUACCUCCGGAGAAGGCCCUGCGU | 22.9 nM | 21 nM |  | 
37 | UGGUACAUGGGAGGAUAUGGGUUGAUAACAUGAGGAUCACCCAUGUUAAAUAUCCCGAGAGGGAACUAGAAGGCCCAUGUACCU |  |  | 643 nM | 46 nM
38 | GGUACUCAAAGAGUACAAGGUCGAACAUGAGGAUCACCCAUGUAGGAUAUGCUAAGCAAGAAGUAGCAGAAGGACAUGUGCAGC | 17.7 nM | 59.5 nM |  | 
39 | UUUUAACAUGAGGAUCACCCAUGUGAGGAUAUCGAAAUUUAUAUUAAUAUUUUUAAAACGAGAAGGCACAUUUU | 61.3 nM | 84.8 nM |  | 
40 | UAAGUUUUGGUAGGAUAUACUUUAAAUUUCUCUAUCCAUACAUGAGGAUCACCCAUGUUUACAUUGUAGAAGGACCACUAUGUU | 24.6 nM | 19.7 nM |  | 
41 | UAUAUAUAGUAAGGAUAUGUAUUAAUUUUAUUAACAGAAGGUACUGACAUGAGGAUCACCCAUGUUUUAGUGUGGGCAUGUAGA | 84.2 nM | 149 nM |  | 
42 | AGUCGGAGCAGAGGAUAUACAUGAGGAUCACCCAUGUAAAUGGAAGAAGCCUGGAAACAGGCAAUGUAGAAGGCUGCUCCGACA | 132 nM | 708 nM |  | 
43 | GGUGCGUAUGUGAGGAUAUGCUGGUCCUUGGCUCGGCAGAAGGCACAUGAGGAUCACCCAUGUGGUGUCGUACU | 130 nM | 46 nM |  | 
44 | CCUGUGUGAGGAUAUGGUGUUAAAAAAAAGGAAUAGCUCCUCCAGAAGGCACAUGAGGAUCACCCAUGUCGUGG | 23.4 nM | 57.1 nM |  | 
45 | UUGUAAUGAUUAGGAUAUUAUUAAUAGAACUUUAUGAUAUACAUGAGGAUCACCCAUGUUACUUAUAAGAAGGAAUCGUAUUAU | 21.2 nM | 16.8 nM |  | 
46 | UGGUACUAGGGAGGAUAUGGGAAGAUACAUGAGGAUCACCCAUGUUUAAGAAUGCCGAGAGGCGACUAGAAGGCCCUAGUACCU |  |  | 311 nM | 15.3 nM
47 | UCAUGAAGGACAGGAUAUGGACAUGAGGAUCACCCAUGUACAUGGGAUUAUAUACUGAAUUUAUACUAGAAGGGUUACAUAAAU | 44.7 nM | 30.2 nM |  | 
48 | CAACUGUGAGGAUAUGGUGAGUAGUGCCUGAGCGCUGCUCACCAGAAGGCACAUGAGGAUCACCCAUGUAUGAC | 46 nM | 164 nM |  | 
